Experimental data from ChEMBL document CHEMBL1152612, “Ursolic acid derivatives induce cell cycle arrest and apoptosis in NTUB1 cells associated with reactive oxygen species” (Bioorg Med Chem, 2009).

Experiments:
[1] = Cytotoxicity against human NTUB1 cells after 72 hrs by MTT assay; type: functional, cell-based; details: NTUB1, 72 h
Method in brief: (§1)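 Cells grown in RPMI 1640 with 10% FBS, penicillin/streptomycin and 2 mM L-glutamine at 37 °C under 5% CO₂. Seeded 1800 cells/well, left overnight, then given graded compound concentrations for 72 h; compounds diluted from DMSO, 0.1% DMSO in medium and in controls. MTT 2 mg/mL in PBS for 3 h, formazan dissolved in DMSO, absorbance 540 nm. Viability given as % of control; IC50 by median-effect analysis, mean ± SD.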

[2] = Cytotoxicity against human NTUB1 cells assessed as cell viability at >30 uM after 72 hrs by MTT assay; type: functional; method in brief: as §1

CCCCOC(=O)[C@]12CC[C@@H](C)[C@H](C)[C@H]1C1=CC[C@@H]3[C@@]4(C)CC[C@H](O)C(C)(C)[C@@H]4CC[C@@]3(C)[C@]1(C)CC2 gave an IC50 [1] of 15.6 µM.
With CCOC(=O)[C@]12CC[C@@H](C)[C@H](C)[C@H]1C1=CC[C@@H]3[C@@]4(C)CC[C@H](O)C(C)(C)[C@@H]4CC[C@@]3(C)[C@]1(C)CC2 the IC50 [1] was 13.5 µM.
With C[C@H]1[C@H](C)CC[C@]2(C(=O)O)CC[C@]3(C)C(=CC[C@@H]4[C@@](C)(CCC(=O)O)[C@H](C(C)(C)O)CC[C@]43C)[C@H]12 the Activity [2] was 56.04% and the IC50 [1] was greater than 30 µM.
C[C@H]1[C@H](C)CC[C@]2(C(=O)O)CC[C@]3(C)C(=CC[C@@H]4[C@@]5(C)CCC(=O)C(C)(C)[C@@H]5CC[C@]43C)[C@H]12 [URSONIC ACID] showed an IC50 [1] of 21.4 µM.
Work on C/C=C/C(=O)O[C@H]1CC[C@]2(C)[C@H]3CC=C4[C@@H]5[C@@H](C)[C@H](C)CC[C@]5(C(=O)O)CC[C@@]4(C)[C@]3(C)CC[C@H]2C1(C)C yielded an IC50 [1] of 11.9 µM.
Compound CC(=O)O[C@H]1CC[C@]2(C)[C@H]3CC=C4[C@@H]5[C@@H](C)[C@H](C)CC[C@]5(C(=O)O)CC[C@@]4(C)[C@]3(C)CC[C@H]2C1(C)C [O-ACETYLURSOLIC ACID] has an IC50 [1] of 14.3 µM.
In the case of CCCOC(=O)[C@]12CC[C@@H](C)[C@H](C)[C@H]1C1=CC[C@@H]3[C@@]4(C)CC[C@H](O)C(C)(C)[C@@H]4CC[C@@]3(C)[C@]1(C)CC2, the IC50 [1] is reported as 18.3 µM.
C[C@H]1[C@H](C)CC[C@]2(C(=O)O)CC[C@]3(C)C(=CC[C@@H]4[C@@]5(C)CC[C@H](O)C(C)(C)[C@@H]5CC[C@]43C)[C@H]12 [URSOLIC ACID] gave an IC50 [1] of 29.4 µM.
CCCCCCOC(=O)[C@]12CC[C@@H](C)[C@H](C)[C@H]1C1=CC[C@@H]3[C@@]4(C)CC[C@H](O)C(C)(C)[C@@H]4CC[C@@]3(C)[C@]1(C)CC2 gave an IC50 [1] of 26.2 µM.
With CCCC(=O)O[C@H]1CC[C@]2(C)[C@H]3CC=C4[C@@H]5[C@@H](C)[C@H](C)CC[C@]5(C(=O)O)CC[C@@]4(C)[C@]3(C)CC[C@H]2C1(C)C the Activity [2] was 76.47% and the IC50 [1] was greater than 30 µM.
Work on C[C@H]1[C@H](C)CC[C@]2(C(=O)OCCO)CC[C@]3(C)C(=CC[C@@H]4[C@@]5(C)CC[C@H](O)C(C)(C)[C@@H]5CC[C@]43C)[C@H]12 yielded an IC50 [1] of 19.5 µM.
Work on COC(=O)[C@]12CC[C@@H](C)[C@H](C)[C@H]1C1=CC[C@@H]3[C@@]4(C)CCC(=O)C(C)(C)[C@@H]4CC[C@@]3(C)[C@]1(C)CC2 yielded an IC50 [1] of 29.6 µM.
With C[C@H]1[C@H](C)CC[C@]2(C(=O)OCC(=O)OC(C)(C)C)CC[C@]3(C)C(=CC[C@@H]4[C@@]5(C)CC[C@H](O)C(C)(C)[C@@H]5CC[C@]43C)[C@H]12 the Activity [2] was 64.85% and the IC50 [1] was greater than 30 µM.
For COC(=O)[C@]12CC[C@@H](C)[C@H](C)[C@H]1C1=CC[C@@H]3[C@@]4(C)CC[C@H](O)C(C)(C)[C@@H]4CC[C@@]3(C)[C@]1(C)CC2 [METHYL URSOLATE], the IC50 [1] was 37.1 µM.
With CCCCCOC(=O)[C@]12CC[C@@H](C)[C@H](C)[C@H]1C1=CC[C@@H]3[C@@]4(C)CC[C@H](O)C(C)(C)[C@@H]4CC[C@@]3(C)[C@]1(C)CC2 the IC50 [1] was 27.8 µM.
C=C(C)[C@@H]1CC[C@]2(C)[C@H](CC=C3[C@@H]4[C@@H](C)[C@H](C)CC[C@]4(C(=O)OC)CC[C@]32C)[C@@]1(C)CCC(=O)OC showed an IC50 [1] of 15.6 µM.
C=C(C)[C@@H]1CC[C@]2(C)[C@H](CC=C3[C@@H]4[C@@H](C)[C@H](C)CC[C@]4(C(=O)O)CC[C@]32C)[C@@]1(C)CCC(=O)OC gave an Activity [2] of 62.77% and an IC50 [1] greater than 30 µM.
Work on CC(C)=CCOC(=O)[C@]12CC[C@@H](C)[C@H](C)[C@H]1C1=CC[C@@H]3[C@@]4(C)CC[C@H](O)C(C)(C)[C@@H]4CC[C@@]3(C)[C@]1(C)CC2 yielded an IC50 [1] of 10.9 µM.
In the case of CC(C)CC(=O)O[C@H]1CC[C@]2(C)[C@H]3CC=C4[C@@H]5[C@@H](C)[C@H](C)CC[C@]5(C(=O)O)CC[C@@]4(C)[C@]3(C)CC[C@H]2C1(C)C, the IC50 [1] is reported as 31 µM.
